Series [1] concerns Plasmodium berghei. Kind of series: Antimalarial activity against Plasmodium berghei infected in Swiss Webster mouse assessed as mouse survival rate at 1 mg/kg administered once daily via oral gavage for 4 consecutive days beginning 1 hr after infection measured on day 6 post infection relative to control. The class given is functional. In short, it runs like this:
(§1)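 Mice given an intraperitoneal injection of P. berghei-infected erythrocytes taken from a previously infected animal. Oral dosing once daily for 4 consecutive days, starting 1 h after infection. Vehicle: polyethylene glycol 300/propylene glycol/water (weight ratio 55/25/20). Percent survival recorded daily from day 4 to day 20. Chloroquine 30 mg/kg and vehicle-only groups served as controls.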

The test system of series [2] is Plasmodium berghei. Kind of series: Antimalarial activity against Plasmodium berghei infected in Swiss Webster mouse assessed as mouse survival rate at 1 mg/kg administered once daily via oral gavage for 4 consecutive days beginning 1 hr after infection measured on day 7 post infection relative to control. The class given is functional. The method, boiled down: as §1

Series [3] relates to Plasmodium berghei. Kind of series: Antimalarial activity against Plasmodium berghei infected in Swiss Webster mouse assessed as mouse survival rate at 0.3 mg/kg administered once daily via oral gavage for 4 consecutive days beginning 1 hr after infection measured on day 7 post infection relative to control. It counts as functional. In short, it runs like this: as §1
Series [4] in a line: Volume of distribution at steady state in Sprague-Dawley rat at 5 mg/kg, iv by HPLC/MS analysis. The class given is ADME, organism-based. To be noted: in vivo, read-out: Vdss.
Series [5] deals with Salmonella typhimurium. Kind of series: Genotoxicity in Salmonella typhimurium TA1537 assessed as number of revertants per plate at 1500 ug/plate in absence of rat liver S9 fraction by Ames test (reference value: 19 +/- 9). To be noted: salmonella enterica subsp. enterica serovar typhimurium. It counts as toxicity. Background: The Ames test detects mutagens through reverse mutation in bacteria.

The subject of series [6] is Salmonella typhimurium. Kind of series: Genotoxicity in Salmonella typhimurium TA100 assessed as number of revertants per plate at 1500 ug/plate in absence of rat liver S9 fraction by Ames test (reference value: 154 +/- 9). The class given is toxicity. To be noted: salmonella enterica subsp. enterica serovar typhimurium.
Series [7] has as its system Salmonella typhimurium. Kind of series: Genotoxicity in Salmonella typhimurium TA1535 assessed as number of revertants per plate at 15 ug/plate in presence of rat liver S9 fraction by Ames test (reference value: 10). The class given is toxicity. The conditions noted are these: salmonella enterica subsp. enterica serovar typhimurium.
Series [8] concerns Lymphocyte. Kind of series: Genotoxicity in human lymphocytes assessed as increase in frequency of micronucleated cells at 355.15 ug/mL after 3 hrs in presence of rat liver S9 fraction by micronucleus assay (reference value: 0.63%). The class given is toxicity, cell-based. To be noted: s9, 3 h.
Series [9] relates to Plasmodium falciparum. Kind of series: Antimalarial activity against Plasmodium falciparum 3D7 0087/N9 infected in NOD/SCID IL2R gamma null mouse assessed as decrease in parasitemia at 0.3 to 75 mg/kg up to 7 days post infection. It counts as functional, organism-based. In short, it runs like this: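 Human-erythrocyte-engrafted NODscidIL2Rγnull mice carrying P. falciparum Pf3D70087/N9 in peripheral blood; compound given orally once daily for four consecutive days.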

Series [10] concerns Lymphocyte. Kind of series: Genotoxicity in human lymphocytes assessed as replication index at 160 ug/mL after 28 hrs in absence of rat liver S9 fraction by micronucleus assay relative to control. It counts as toxicity, cell-based. In short, it runs like this:
(§2)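 Human lymphocytes exposed for 3 h with or without rat liver S9, or 28 h without S9, with 1% DMSO as vehicle control. Replication index = (binucleated + 2 × multinucleated cells)/total cells. Cytotoxicity (%) = 100 − (RI treated/RI vehicle) × 100.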

The nature of series [11]: Terminal half life in Beagle dog at 5 mg/kg, iv by HPLC/MS analysis. The class given is ADME, organism-based, Canis lupus familiaris. The conditions noted are these: in vivo, read-out: beta t1/2 (converted). The method, boiled down: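 Female CD-1 mice, male SD rats or beagle dogs given 5 mg/kg by iv injection or oral gavage. Formulation was PEG300/propylene glycol/water 55/25/20, pH 6. Blood samples analysed by HPLC–MS/MS; parameters include AUC0-inf extrapolated to infinity and terminal half-life.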

For series [12], the system named is Salmonella typhimurium. Kind of series: Genotoxicity in Salmonella typhimurium TA1535 assessed as number of revertants per plate at 5 ug/plate in absence of rat liver S9 fraction by Ames test (reference value: 10 +/- 3). The class given is toxicity. To be noted: salmonella enterica subsp. enterica serovar typhimurium.
The test system of series [13] is Salmonella typhimurium. Kind of series: Genotoxicity in Salmonella typhimurium TA98 assessed as number of revertants per plate at 1500 ug/plate in presence of rat liver S9 fraction by Ames test (reference value: 19 +/- 8). The class given is toxicity. To be noted: salmonella enterica subsp. enterica serovar typhimurium.
In series [14] the test system is Salmonella typhimurium. Kind of series: Genotoxicity in Salmonella typhimurium TA1535 assessed as number of revertants per plate at 150 ug/plate in presence of rat liver S9 fraction by Ames test (reference value: 10). The class given is toxicity. The conditions noted are these: salmonella enterica subsp. enterica serovar typhimurium.
Series [15] concerns Plasmodium falciparum. Kind of series: Antimalarial activity against Plasmodium falciparum FCB infected in human erythrocytes assessed as reduction in [3H]-hypoxanthine incorporation preincubated for 24 hrs followed by [3H]-hypoxanthine addition measured after 24 hrs by scintillation counting method. The class given is functional, cell-based.
The test system of series [16] is Plasmodium falciparum. Kind of series: Antimalarial activity against intraerythrocytic stage of Plasmodium falciparum assessed as parasite reduction ratio at 30 times IC50 preincubated for 24 hrs followed by [3H]-hypoxanthine addition measured after 24 hrs by scintillation counting method. The class given is functional. In short, it runs like this: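 In vitro P. falciparum parasite reduction ratio assay run at 10×, 30× and 100× IC50. Derived parameters: lag phase (time to maximal killing), PRR (parasites killed per life cycle) and PCT99.9% (time to clear 99.9% of the initial parasite population).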

For series [17], the system named is Salmonella typhimurium. Kind of series: Genotoxicity in Salmonella typhimurium TA98 assessed as number of revertants per plate at 500 ug/plate in absence of rat liver S9 fraction by Ames test (reference value: 14 +/- 6). The class given is toxicity. The conditions noted are these: salmonella enterica subsp. enterica serovar typhimurium.
The subject of series [18] is Lymphocyte. Kind of series: Genotoxicity in human lymphocytes assessed as increase in frequency of micronucleated cells at 160 ug/mL after 3 hrs in presence of rat liver S9 fraction by micronucleus assay (reference value: 0.63%). It counts as toxicity, cell-based. To be noted: s9, 3 h.
Series [19] deals with Lymphocyte. Kind of series: Genotoxicity in human lymphocytes assessed as replication index at 355.15 ug/mL after 3 hrs in presence of rat liver S9 fraction by micronucleus assay relative to control. The class given is toxicity, cell-based. To be noted: s9, 3 h. The method, boiled down: as §2
The subject of series [20] is Salmonella typhimurium. Kind of series: Genotoxicity in Salmonella typhimurium TA100 assessed as number of revertants per plate at 5 ug/plate in absence of rat liver S9 fraction by Ames test (reference value: 154 +/- 9). The class given is toxicity. To be noted: salmonella enterica subsp. enterica serovar typhimurium.
For series [21], the system named is Salmonella typhimurium. Kind of series: Genotoxicity in Salmonella typhimurium TA100 assessed as number of revertants per plate at 50 ug/plate in absence of rat liver S9 fraction by Ames test (reference value: 154 +/- 9). It counts as toxicity. To be noted: salmonella enterica subsp. enterica serovar typhimurium.
Series [22] relates to Salmonella typhimurium. Kind of series: Genotoxicity in Salmonella typhimurium TA98 assessed as number of revertants per plate at 50 ug/plate in presence of rat liver S9 fraction by Ames test (reference value: 19 +/- 8). It counts as toxicity. To be noted: salmonella enterica subsp. enterica serovar typhimurium.
Series [23] relates to Salmonella typhimurium. Kind of series: Genotoxicity in Salmonella typhimurium TA1535 assessed as number of revertants per plate at 5000 ug/plate in presence of rat liver S9 fraction by Ames test (reference value: 10). It counts as toxicity. The conditions noted are these: salmonella enterica subsp. enterica serovar typhimurium.
For a further series, the system named is Escherichia coli. Kind of series: Genotoxicity in Escherichia coli WP2uvrA assessed as number of revertants per plate at 1500 ug/plate in presence of rat liver S9 fraction by Ames test (reference value: 42 +/- 6). It counts as toxicity.
The test system of series [24] is Salmonella typhimurium. Kind of series: Genotoxicity in Salmonella typhimurium TA98 assessed as number of revertants per plate at 150 ug/plate in presence of rat liver S9 fraction by Ames test (reference value: 19 +/- 8). It counts as toxicity. The conditions noted are these: salmonella enterica subsp. enterica serovar typhimurium.
Series [25] concerns Salmonella typhimurium. Kind of series: Genotoxicity in Salmonella typhimurium TA1537 assessed as number of revertants per plate at 1500 ug/plate in presence of rat liver S9 fraction by Ames test (reference value: 11 +/- 4). It counts as toxicity. To be noted: salmonella enterica subsp. enterica serovar typhimurium.
For series [26], the system named is Salmonella typhimurium. Kind of series: Genotoxicity in Salmonella typhimurium TA98 assessed as number of revertants per plate at 1.5 ug/plate in absence of rat liver S9 fraction by Ames test (reference value: 14 +/- 6). To be noted: salmonella enterica subsp. enterica serovar typhimurium. It counts as toxicity.

The structures appear in SMILES notation. The source made the active and inactive calls. No cut-off for these calls is given here.

For orientation: IC50 means the concentration at which inhibition is half-maximal.

For `Cc1c(Oc2cnc(C(=O)NC(C)CO)cn2)ccc2c1B(O)OC2` (configuration not stated), the survival at 1 mg/kg in the series with Plasmodium berghei [1] and in the series on Plasmodium berghei [2] was 20% in each case. For the same compound, in the series with Plasmodium berghei [3], the survival at 0.3 mg/kg was 20%.
Regarding `Cc1c(Oc2cnc(C(=O)N3CC(C)(O)C3)cn2)ccc2c1B(O)OC2`, the Vd in series [4] was found to be 0.831 L/kg. Moreover, the Activity stood at 10 in the series with Salmonella typhimurium [5]; 133 in the series with Salmonella typhimurium [6]; 12 in the series with Salmonella typhimurium [7]; 0.73% with Lymphocyte [8]; 13% in the series on Lymphocyte [10]; 8 with Salmonella typhimurium [12]. Also, the Activity is listed as 15 with Salmonella typhimurium [13]; 15 in the series with Salmonella typhimurium [14]; 10 in the series with Salmonella typhimurium [17]; 0.5% in the series on Lymphocyte [18]; 7% with Lymphocyte [19]; 152 with Salmonella typhimurium [20]. Further, the Activity in the series with Salmonella typhimurium [21] is reported as 132; with Salmonella typhimurium [22] it was 17; with Salmonella typhimurium [23] it was 6; with Escherichia coli it was 26; in the series with Salmonella typhimurium [24], 10; with Salmonella typhimurium [25], 8. The Activity in the series on Salmonella typhimurium [26] came to 15. For the same compound, the outcome in the series on Plasmodium falciparum [9] was Active. Besides, the half-life in series [11] was 414 min. Besides, the half-maximal inhibitory concentration (IC50) with Plasmodium falciparum [15] came to 66 nM. The “log(ratio)” value in the series with Plasmodium falciparum [16] was found to be 4.9.
